Measured values from ChEMBL document CHEMBL1126583, “Potent quinoxaline-spaced phosphono alpha-amino acids of the AP-6 type as competitive NMDA antagonists: synthesis and biological evaluation” (J Med Chem, 1993).

How the values were obtained:
[1] = molecular target: Glutamate NMDA receptor; experiment: Tested for binding affinity against NMDA receptor, from rat synaptic membrane, using [3H]-CPP as the radioligand.
How it was run: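 Rat whole-brain crude synaptic membranes, Triton X-100 treated and frozen at -70 °C; 0.2–0.5 mg protein incubated 15 min at 23 °C with 8 nM [3H]CPP in 50 mM Tris HCl pH 7.6. Nonspecific binding defined with 1.0 mM NMDA. Bound ligand separated by centrifugation and counted by scintillation. Triplicates, 5–10 concentrations; IC50 with 95% confidence limits.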

[2] = molecular target: Glutamate NMDA receptor; experiment: Tested for binding affinity against NMDA receptor, from rat synaptic membrane, using [3H]TCP as the radioligand.
How it was run: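 Stimulated binding assay on rat whole-brain synaptic membranes in 5.0 mM Tris HCl pH 7.4. […] 100 μM MK-801 defines nonspecific binding. Filtration through PEI-soaked glass-fiber filters, then scintillation counting. Triplicates, 5–10 concentrations; IC50 with 95% confidence limits.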

[3] = molecular target: Glutamate NMDA receptor; experiment: Tested for binding affinity against NMDA receptor, from rat synaptic membrane, using [3H]glycine as the radioligand.
How it was run: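 Rat whole-brain synaptic membranes washed and resuspended in 50 mM Tris citrate. Separation by centrifugation, then scintillation counting.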

IC50 [1] [µM] | IC50 [2] [µM] | IC50 [3] [µM] | Compound
0.0223 | 16.4 |  | Cc1cc2nc(CC(N)C(=O)O)c(CP(=O)(O)O)nc2cc1C (configuration not stated)
> 1 |  |  | NC(Cc1nc2ccccc2nc1CP(=O)(O)O)C(=O)O (single isomer, unassigned; (+))
0.028 | 22.4 | > 100 | O=C(O)[C@@H]1C[C@H](CP(=O)(O)O)CCN1 [SELFOTEL]
0.832 |  |  | COc1cc2nc(CC(N)C(=O)O)c(CP(=O)(O)O)nc2cc1OC (configuration not stated)
0.0034 | 11.7 | 0.61 | NC(Cc1nc2cc(Cl)c(Cl)cc2nc1CP(=O)(O)O)C(=O)O (configuration not stated)
0.166 |  |  | NC(Cc1nc2cc(F)c(F)cc2nc1CP(=O)(O)O)C(=O)O (configuration not stated)
0.024 | 8.6 | > 100 | NC(Cc1nc2cc(Cl)ccc2nc1CP(=O)(O)O)C(=O)O (configuration not stated)
> 1 |  |  | NC(Cc1nc2ccccc2nc1CCP(=O)(O)O)C(=O)O (configuration not stated)
> 1 |  |  | CCOC(=O)C(N)Cc1nc2ccccc2nc1CP(=O)(O)O (configuration not stated)
0.113 |  | > 100 | O=C(O)C1CN(CCCP(=O)(O)O)CCN1 (configuration not stated)
0.0065 | 5.6 |  | NC(Cc1nc2cc3ccccc3cc2nc1CP(=O)(O)O)C(=O)O (configuration not stated)
> 1 |  |  | NC(Cc1cc2nccnc2cc1CP(=O)(O)O)C(=O)O (configuration not stated)
0.245 |  |  | NC(Cc1nc2c(Cl)ccc(Cl)c2nc1CP(=O)(O)O)C(=O)O (configuration not stated)
0.0293 | 21 |  | NC(Cc1nc2ccccc2nc1CP(=O)(O)O)C(=O)O (stereo in doubt; 9)
> 1 |  |  | NC(Cc1nc2ccccc2nc1/C=C/P(=O)(O)O)C(=O)O (configuration not stated)
0.038 | 13.9 | 1.8 | NC(Cc1nc2ccc(Cl)cc2nc1CP(=O)(O)O)C(=O)O (configuration not stated)
0.119 | 28 | 4.7 | NC(Cc1nc2ccccc2nc1CP(=O)(O)O)C(=O)O (stereo in doubt; 7)

Compound | IC50 [1] [µM] | IC50 [2] [µM] | IC50 [3] [µM]
NC(CCCCCP(=O)(O)O)C(=O)O (configuration not stated) [AP-7] |  | 302 | 
